Assay results from PubChem BioAssay.

Test: LAP4-GFP expression modulators in yeast, confirmation, cell-based, cherry picks, flow cytometry, mother/daughter gates (AID 2271);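 further: ratio of sample to DMSO plate mean so 100% equals DMSO level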
Settings: S. cerevisiae LAP4-GFP strain, 3 h, measured here: mother cell gate response, at 10 µM, stronger effect = higher value, 100 means same as DMSO control
Procedure, shortened: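 material = Alexa 633-stained baker's yeast GFP-fusion strain | amount = 0.2 OD600 cells | schedule = 30 °C, 3 h compound incubation, rotating | signal = GFP by flow cytometry | measure = per-gate (all, mother, daughter) GFP response vs DMSO | controls = positive rapamycin (400 ng/mL), negative DMSO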

SMILES | GFP response relative to DMSO [%]
O=C(Nc1cccnc1)c1ccc(-c2ccc(Cl)cc2)o1 | 103
Oc1c(N=Nc2ccccn2)ccc2ccccc12 | 66
Cc1cccn2c(=O)c3cc(C(=O)NCCc4ccccc4)c(=N)n(CCCn4ccnc4)c3nc12 | 92.3
Cc1ccc(CS(=O)(=O)c2ncc(Cl)c(C(=O)Nc3nnc(C(C)C)s3)n2)cc1 | 99.5
Oc1ccc2ccccc2c1N=Nc1nccs1 | 165
Oc1c(CN2CCN(c3ccc(F)cc3)CC2)cc(Cl)c2cccnc12 | 245
Oc1ccc(Br)cc1/C=N/Nc1ccccn1 | 261
O=C(/C=C/Sc1ncn[nH]1)c1ccc(Cl)cc1 | 214
C/C(=N\Nc1ncnc2sc(C)c(C)c12)c1ccccn1 | 395
CC(=O)Nc1ccc(Nc2cc(C)nc3c(-c4ccc(Cl)cc4)c(C)nn23)cc1 | 95.1
O=C1C=CC(=O)N1c1ccc(N2CCCCC2)cc1 | 218
CCn1c(/C=C/c2ccc([N+](=O)[O-])o2)nc2ccccc2c1=O | 334
COc1ccc(C(=O)NC(=S)NNC(=O)CCc2ccccc2)cc1 | 189
Cc1ccc(-c2noc(CCC(=O)Nc3ccccc3C)n2)cc1 | 112
Nc1c(C(=O)c2cccs2)sc2nsc(SCCN3CCCCC3)c12 | 158
Cc1[nH]c(-c2ccccn2)nc(=S)c1Cl | 266
CCCCC(=O)O[C@]1(C(=O)CO)CC[C@H]2[C@@H]3CCC4=CC(=O)CC[C@]4(C)[C@H]3[C@@H](O)C[C@@]21C | 99.3
Nc1ccccc1SC(C[N+](=O)[O-])c1ccccc1 (configuration not stated) | 169
N/C(=N\OC(=O)c1ccccc1Cl)c1ccc(Cl)cc1 | 135

SMILES | GFP response relative to DMSO [%]
Cc1[nH][nH]c(=O)c1C(c1ccc(-c2ccc(Cl)cc2)o1)c1c(C)[nH][nH]c1=O | 179
Cc1ccc(/C=C2/C(=O)ON=C2c2ccccc2)o1 | 219
C[n+]1ccc(/C=C/c2c[nH]c3ccccc23)cc1 | 143
Cc1cc(O)c(C(=O)/C=C/c2c(F)c(F)c(F)c(F)c2F)c(=O)o1 | 160
CCOc1ccc(Nc2ccc(C(=O)O)cc2[N+](=O)[O-])cc1 | 100
O=C1C=CC(=O)N1c1cccc(-c2ccccc2)c1 | 191
Cc1cccc(C)c1NC(=O)C(Cl)C(=O)c1ccccc1 (configuration not stated) | 252
O=C(NC(=S)NNC(=O)c1cnccn1)c1ccc(F)cc1 | 254
CCCc1[nH]nc2c1C(c1ccccc1OC)C(C#N)=C(N)O2 (configuration not stated) | 100
CC(C)(C)C(=O)NC(=S)NNC(=O)c1ccc(-c2ccccc2)cc1 | 209
O=C1Oc2ccccc2C(=O)/C1=C/c1ccccc1O | 373
O=C(Nc1ccccc1)c1nnsc1S(=O)(=O)c1ccc(Cl)cc1 | 206
CCCc1cc(NCc2ccccn2)n2nc(C)c(-c3ccccc3)c2n1 | 148
Cc1cc(C)nc(S/C=C/C(=O)c2ccccc2)n1 | 191
Cc1nn2c(NCc3ccccn3)c3c(nc2c1-c1ccccc1)CCC3 | 114
CC(NCCS(=O)(=O)c1ccc(Cl)cc1)c1cccc(Cl)c1 (configuration not stated) | 99.5
CCCOc1ccc(C(=O)NNC(=S)NC(=O)CC)cc1 | 169
O=C(c1ccc(Cl)c([N+](=O)[O-])c1)N1CCN(c2ccccc2)CC1 | 111
